Test [1] addresses T1, Serine/threonine-protein kinase STK11 (Homo sapiens) (UniProt Q15831).
T1 sequence (whole entry): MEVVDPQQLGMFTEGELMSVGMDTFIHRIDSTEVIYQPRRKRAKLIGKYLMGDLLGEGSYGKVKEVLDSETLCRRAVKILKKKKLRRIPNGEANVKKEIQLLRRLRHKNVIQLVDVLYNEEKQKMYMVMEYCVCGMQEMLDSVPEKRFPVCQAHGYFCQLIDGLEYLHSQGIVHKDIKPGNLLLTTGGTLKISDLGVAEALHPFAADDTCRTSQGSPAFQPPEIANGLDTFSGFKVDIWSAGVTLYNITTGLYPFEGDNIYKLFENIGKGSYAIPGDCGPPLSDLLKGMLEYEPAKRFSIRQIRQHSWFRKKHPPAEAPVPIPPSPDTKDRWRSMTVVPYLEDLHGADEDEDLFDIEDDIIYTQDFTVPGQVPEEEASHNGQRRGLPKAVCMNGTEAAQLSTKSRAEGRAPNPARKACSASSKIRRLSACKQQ
Kind of test: Inhibition of LKB1 assessed as residual activity at 10 uM. The method in brief:
(§1)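 Kinase panel screen run as a radioactive activity assay at single compound concentration. Score reported as percent activity remaining relative to DMSO controls (100%).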

Test [2] has as its target Tyrosine-protein kinase Lck (Homo sapiens) (UniProt P06239). Kind of test: Inhibition of Lck assessed as residual activity at 10 uM. In short, it runs like this: as §1
Test [3] has as its target Serine/threonine-protein kinase pim-3 (Homo sapiens) (UniProt Q86V86). Kind of test: Inhibition of PIM3 assessed as residual activity at 10 uM. In short, it runs like this: (§2)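 Panel screen by radioactive kinase assay at a single inhibitor concentration. Score is the percent activity remaining relative to DMSO controls (100%).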
Test [4] has as its target Receptor tyrosine-protein kinase erbB-4 (Homo sapiens) (UniProt Q15303). Kind of test: Inhibition of HER4 assessed as residual activity at 10 uM. The method in brief: as §1
For test [5], the target named is T2, Serine/threonine-protein kinase D1 (Homo sapiens) (UniProt Q15139).
T2 sequence (whole entry): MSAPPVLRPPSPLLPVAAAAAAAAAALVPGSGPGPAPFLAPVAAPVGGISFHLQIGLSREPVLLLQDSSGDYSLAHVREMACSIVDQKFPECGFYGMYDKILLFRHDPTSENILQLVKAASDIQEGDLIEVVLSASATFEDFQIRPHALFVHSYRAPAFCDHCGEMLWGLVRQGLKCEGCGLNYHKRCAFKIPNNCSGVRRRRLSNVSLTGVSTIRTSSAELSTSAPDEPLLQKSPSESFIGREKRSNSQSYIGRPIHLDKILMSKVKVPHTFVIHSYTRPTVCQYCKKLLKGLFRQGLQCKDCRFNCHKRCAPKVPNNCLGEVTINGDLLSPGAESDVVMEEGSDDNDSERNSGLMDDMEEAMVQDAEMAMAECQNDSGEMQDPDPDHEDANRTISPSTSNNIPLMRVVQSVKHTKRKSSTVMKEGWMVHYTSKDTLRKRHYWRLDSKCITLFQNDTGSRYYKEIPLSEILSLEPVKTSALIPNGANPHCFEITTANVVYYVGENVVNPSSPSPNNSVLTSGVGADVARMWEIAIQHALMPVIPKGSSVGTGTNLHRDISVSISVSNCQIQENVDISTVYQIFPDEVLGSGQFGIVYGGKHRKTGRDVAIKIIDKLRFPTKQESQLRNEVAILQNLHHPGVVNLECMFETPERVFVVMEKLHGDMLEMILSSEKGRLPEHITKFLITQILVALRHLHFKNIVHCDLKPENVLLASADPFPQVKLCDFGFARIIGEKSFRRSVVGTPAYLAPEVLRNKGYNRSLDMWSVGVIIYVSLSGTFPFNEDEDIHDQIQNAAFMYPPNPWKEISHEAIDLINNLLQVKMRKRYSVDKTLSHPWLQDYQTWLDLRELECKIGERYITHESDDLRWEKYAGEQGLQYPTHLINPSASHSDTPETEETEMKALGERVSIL
Kind of test: Inhibition of PKDl assessed as residual activity at 10 uM. The method in brief: as §2

The target in test [6] is Maternal embryonic leucine zipper kinase (Homo sapiens) (UniProt Q14680). Kind of test: Inhibition of MELK assessed as residual activity at 10 uM. The method in brief: as §1
Maternal embryonic leucine zipper kinase (Homo sapiens), sequence (Q14680 whole entry, looked up): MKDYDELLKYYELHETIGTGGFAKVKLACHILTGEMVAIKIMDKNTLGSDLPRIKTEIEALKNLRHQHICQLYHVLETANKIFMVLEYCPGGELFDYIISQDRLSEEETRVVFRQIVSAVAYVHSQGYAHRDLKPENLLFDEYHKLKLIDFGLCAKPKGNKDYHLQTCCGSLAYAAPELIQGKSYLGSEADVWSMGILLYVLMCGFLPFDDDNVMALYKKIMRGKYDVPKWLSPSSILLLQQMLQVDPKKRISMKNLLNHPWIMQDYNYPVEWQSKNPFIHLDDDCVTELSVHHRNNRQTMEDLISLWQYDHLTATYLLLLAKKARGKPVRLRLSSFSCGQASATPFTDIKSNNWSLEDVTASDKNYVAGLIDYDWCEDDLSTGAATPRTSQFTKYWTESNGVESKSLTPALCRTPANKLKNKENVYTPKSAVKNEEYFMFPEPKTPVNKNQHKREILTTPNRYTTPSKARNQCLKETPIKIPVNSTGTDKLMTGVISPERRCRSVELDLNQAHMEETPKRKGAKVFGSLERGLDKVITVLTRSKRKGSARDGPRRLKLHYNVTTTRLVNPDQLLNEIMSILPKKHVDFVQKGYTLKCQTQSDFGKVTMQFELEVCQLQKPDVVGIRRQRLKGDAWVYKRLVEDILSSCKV
Test [7] has as its target Ribosomal protein S6 kinase beta-1 (Homo sapiens) (UniProt P23443). Put plainly: Inhibition of S6K1 assessed as residual activity at 10 uM. The method in brief: as §2
The target in test [8] is Ribosomal protein S6 kinase alpha-5 (Homo sapiens) (UniProt O75582). Kind of test: Inhibition of MSK1 assessed as residual activity at 10 uM. In short, it runs like this:
as §2

Test [9] has as its target Calcium/calmodulin-dependent protein kinase kinase 2 (Homo sapiens) (UniProt Q96RR4). Put plainly: Inhibition of CAMKKbeta assessed as residual activity at 10 uM. In short, it runs like this: as §1
In test [10] the target is T3, Mitogen-activated protein kinase 13 (Homo sapiens) (UniProt O15264).
T3 sequence (whole entry): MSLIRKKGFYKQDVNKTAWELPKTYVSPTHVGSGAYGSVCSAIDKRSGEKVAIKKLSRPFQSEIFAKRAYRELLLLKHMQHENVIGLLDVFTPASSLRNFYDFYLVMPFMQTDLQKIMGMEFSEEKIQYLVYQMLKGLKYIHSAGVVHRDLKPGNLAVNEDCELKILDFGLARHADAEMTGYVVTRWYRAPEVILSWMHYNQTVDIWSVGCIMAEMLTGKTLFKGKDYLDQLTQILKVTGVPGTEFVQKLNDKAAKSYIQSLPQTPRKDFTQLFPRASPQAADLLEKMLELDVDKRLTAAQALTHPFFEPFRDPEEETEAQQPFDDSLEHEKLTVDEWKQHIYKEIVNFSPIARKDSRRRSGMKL
Put plainly: Inhibition of P38delta assessed as residual activity at 10 uM. In short, it runs like this: as §2

The target of test [11] is Mitogen-activated protein kinase 8 (Homo sapiens) (UniProt P45983). Put plainly: Inhibition of JNK1 assessed as residual activity at 10 uM. In short, it runs like this:
as §1

Test [12] has as its target Dual specificity mitogen-activated protein kinase kinase 1 (Homo sapiens) (UniProt Q02750). Kind of test: Inhibition of MKK1 assessed as residual activity at 10 uM. In short, it runs like this:
as §1

The target of test [13] is Mitogen-activated protein kinase 11 (Homo sapiens) (UniProt Q15759). Put plainly: Inhibition of p38beta assessed as residual activity at 10 uM. In short, it runs like this:
as §2

The target of test [14] is Glycogen synthase kinase-3 beta (Homo sapiens) (UniProt P49841). Put plainly: Inhibition of GSK3-beta assessed as residual activity at 10 uM. In short, it runs like this:
as §1

Test [15] is described as follows: Inhibition of CK2 assessed as residual activity at 10 uM. The method in brief: as §1
The target in test [16] is Serine/threonine-protein kinase PAK 6 (Homo sapiens) (UniProt Q9NQU5). Kind of test: Inhibition of PAK6 assessed as residual activity at 10 uM. In short, it runs like this: as §2

Structures are written as SMILES.

Glycogen synthase kinase-3 beta (Homo sapiens), sequence (P49841 whole entry, looked up): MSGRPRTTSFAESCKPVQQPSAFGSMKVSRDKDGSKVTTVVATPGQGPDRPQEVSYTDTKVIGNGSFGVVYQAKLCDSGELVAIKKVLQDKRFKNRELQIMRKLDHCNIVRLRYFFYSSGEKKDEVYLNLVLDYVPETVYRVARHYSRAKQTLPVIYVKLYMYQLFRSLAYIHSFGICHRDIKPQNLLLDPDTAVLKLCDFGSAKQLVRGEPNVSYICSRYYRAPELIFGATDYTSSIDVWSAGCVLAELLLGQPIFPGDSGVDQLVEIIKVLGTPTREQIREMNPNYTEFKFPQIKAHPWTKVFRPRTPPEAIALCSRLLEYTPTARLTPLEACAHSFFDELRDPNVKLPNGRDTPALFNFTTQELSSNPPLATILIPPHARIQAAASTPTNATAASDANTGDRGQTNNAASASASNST
Calcium/calmodulin-dependent protein kinase kinase 2 (Homo sapiens), sequence (Q96RR4 2-588 limits assumed): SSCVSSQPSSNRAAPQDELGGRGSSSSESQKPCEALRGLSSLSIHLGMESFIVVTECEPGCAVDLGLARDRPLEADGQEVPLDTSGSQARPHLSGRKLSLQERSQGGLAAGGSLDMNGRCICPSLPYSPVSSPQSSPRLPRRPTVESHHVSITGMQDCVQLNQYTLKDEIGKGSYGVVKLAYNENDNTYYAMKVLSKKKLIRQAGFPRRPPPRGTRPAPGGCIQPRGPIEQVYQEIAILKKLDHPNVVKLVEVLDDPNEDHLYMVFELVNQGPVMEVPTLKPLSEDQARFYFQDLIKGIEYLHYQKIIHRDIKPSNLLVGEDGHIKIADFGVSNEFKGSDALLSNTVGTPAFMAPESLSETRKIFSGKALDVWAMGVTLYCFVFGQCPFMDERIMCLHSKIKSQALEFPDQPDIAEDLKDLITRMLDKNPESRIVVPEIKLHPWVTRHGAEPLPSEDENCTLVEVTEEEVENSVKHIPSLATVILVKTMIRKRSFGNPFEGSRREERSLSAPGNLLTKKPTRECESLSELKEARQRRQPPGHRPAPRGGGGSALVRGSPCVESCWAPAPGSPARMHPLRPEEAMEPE
Receptor tyrosine-protein kinase erbB-4 (Homo sapiens), sequence (Q15303 whole entry): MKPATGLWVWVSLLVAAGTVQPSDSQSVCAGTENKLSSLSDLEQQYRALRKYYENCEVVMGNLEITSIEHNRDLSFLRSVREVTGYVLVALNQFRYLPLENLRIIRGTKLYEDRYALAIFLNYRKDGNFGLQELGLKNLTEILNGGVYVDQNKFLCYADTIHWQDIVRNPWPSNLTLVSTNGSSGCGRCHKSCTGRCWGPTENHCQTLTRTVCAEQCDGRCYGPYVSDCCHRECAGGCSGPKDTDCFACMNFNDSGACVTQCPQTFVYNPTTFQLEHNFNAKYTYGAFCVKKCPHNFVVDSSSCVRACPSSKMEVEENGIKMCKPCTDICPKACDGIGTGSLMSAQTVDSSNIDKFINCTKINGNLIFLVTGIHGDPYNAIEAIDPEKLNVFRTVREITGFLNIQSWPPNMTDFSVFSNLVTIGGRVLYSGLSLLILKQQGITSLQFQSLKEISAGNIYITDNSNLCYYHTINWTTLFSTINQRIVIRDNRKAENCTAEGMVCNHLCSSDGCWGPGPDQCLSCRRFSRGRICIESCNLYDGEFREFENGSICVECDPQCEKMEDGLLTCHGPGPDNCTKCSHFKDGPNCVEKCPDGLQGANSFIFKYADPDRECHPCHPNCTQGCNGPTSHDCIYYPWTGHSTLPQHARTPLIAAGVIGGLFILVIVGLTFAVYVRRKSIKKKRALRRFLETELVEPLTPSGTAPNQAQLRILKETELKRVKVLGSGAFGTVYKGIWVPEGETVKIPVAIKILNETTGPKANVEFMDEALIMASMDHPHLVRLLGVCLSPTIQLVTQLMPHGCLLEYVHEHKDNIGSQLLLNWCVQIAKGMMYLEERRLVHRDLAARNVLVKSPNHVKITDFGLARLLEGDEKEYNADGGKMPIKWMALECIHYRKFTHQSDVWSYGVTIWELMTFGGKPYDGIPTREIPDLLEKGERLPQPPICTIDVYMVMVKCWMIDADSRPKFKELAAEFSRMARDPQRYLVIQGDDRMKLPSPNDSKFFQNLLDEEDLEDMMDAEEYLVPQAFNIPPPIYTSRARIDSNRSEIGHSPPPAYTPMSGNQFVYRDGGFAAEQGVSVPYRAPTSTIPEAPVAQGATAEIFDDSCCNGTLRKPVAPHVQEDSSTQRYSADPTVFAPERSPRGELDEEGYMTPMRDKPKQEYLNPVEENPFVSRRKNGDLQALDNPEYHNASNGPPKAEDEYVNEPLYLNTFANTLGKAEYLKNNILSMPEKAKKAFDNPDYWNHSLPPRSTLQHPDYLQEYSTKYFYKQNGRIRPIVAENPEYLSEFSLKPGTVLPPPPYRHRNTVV
Ribosomal protein S6 kinase beta-1 (Homo sapiens), sequence (P23443 whole entry, looked up): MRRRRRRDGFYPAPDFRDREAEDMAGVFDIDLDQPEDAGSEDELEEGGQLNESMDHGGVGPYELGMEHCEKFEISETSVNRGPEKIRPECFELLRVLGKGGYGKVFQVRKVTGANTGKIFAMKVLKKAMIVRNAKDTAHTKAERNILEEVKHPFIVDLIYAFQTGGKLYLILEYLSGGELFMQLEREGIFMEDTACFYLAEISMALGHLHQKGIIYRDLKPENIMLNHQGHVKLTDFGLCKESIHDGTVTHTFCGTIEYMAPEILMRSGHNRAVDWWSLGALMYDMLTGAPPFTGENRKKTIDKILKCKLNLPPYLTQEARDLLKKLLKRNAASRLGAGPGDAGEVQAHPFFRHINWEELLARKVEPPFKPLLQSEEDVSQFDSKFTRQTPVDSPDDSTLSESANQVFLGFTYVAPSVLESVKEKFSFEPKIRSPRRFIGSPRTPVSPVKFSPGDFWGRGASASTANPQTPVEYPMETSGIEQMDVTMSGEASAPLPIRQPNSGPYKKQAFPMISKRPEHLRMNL
Tyrosine-protein kinase Lck (Homo sapiens), sequence (P06239 whole entry, looked up): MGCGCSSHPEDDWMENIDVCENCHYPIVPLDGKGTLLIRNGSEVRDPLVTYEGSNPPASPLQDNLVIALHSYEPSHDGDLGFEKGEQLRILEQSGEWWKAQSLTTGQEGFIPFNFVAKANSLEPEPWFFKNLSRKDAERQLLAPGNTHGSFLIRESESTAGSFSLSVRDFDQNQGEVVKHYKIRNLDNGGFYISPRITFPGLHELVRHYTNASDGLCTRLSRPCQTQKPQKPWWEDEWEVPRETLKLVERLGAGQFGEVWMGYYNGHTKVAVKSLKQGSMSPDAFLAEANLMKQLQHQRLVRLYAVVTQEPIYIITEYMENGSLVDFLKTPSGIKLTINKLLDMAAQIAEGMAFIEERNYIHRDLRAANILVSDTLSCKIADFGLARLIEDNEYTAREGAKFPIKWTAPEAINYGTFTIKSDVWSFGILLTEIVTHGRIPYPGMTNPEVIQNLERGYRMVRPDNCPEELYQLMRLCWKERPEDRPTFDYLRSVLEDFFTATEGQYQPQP
Mitogen-activated protein kinase 11 (Homo sapiens), sequence (Q15759 whole entry): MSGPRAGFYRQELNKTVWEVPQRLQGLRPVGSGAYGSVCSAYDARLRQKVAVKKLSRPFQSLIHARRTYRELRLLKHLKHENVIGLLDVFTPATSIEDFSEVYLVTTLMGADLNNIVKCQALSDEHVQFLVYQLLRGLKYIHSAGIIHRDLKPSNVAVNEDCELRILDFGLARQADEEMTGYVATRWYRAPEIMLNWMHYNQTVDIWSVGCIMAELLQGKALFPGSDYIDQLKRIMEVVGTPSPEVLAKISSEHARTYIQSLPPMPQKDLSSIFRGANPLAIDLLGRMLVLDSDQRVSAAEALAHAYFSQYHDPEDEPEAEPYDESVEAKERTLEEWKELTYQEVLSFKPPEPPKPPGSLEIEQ

Turning to `CN(C)C/C=C/C(=O)Nc1ccc2c(C#N)cnc(Nc3cccc(Br)c3)c2c1`, the Activity in [1] is 99%; in test [2], 60%; in test [3], 59%; in [4] it was 21%; in test [5], 79%; in [6], 75%. Also, the Activity came to 71% in test [7]; 95% in [8]; 91% in [9]; 86% in test [10]; 91% in test [11]; 47% in [12]. For the same compound, the Activity in test [13] came to 95%; in [14] it was 78%; in test [15], 99%; in [16], 100%.
Turning to `CN1CCN(CCC(=O)Nc2ccc3c(C#N)cnc(Nc4cccc(Br)c4)c3c2)CC1`, the Activity turned out to be 100% in [1]; 32% in test [2]; 68% in test [3]; 57% in [4]; 83% in test [5]; 89% in [6]. For the same compound, the Activity in [7] came out at 82%; in [8], 81%; in test [9], 87%; in test [10] it was 77%; in test [11], 99%; in [12], 79%. Besides, the Activity in test [13] turned out to be 100%; in test [14] it was 100%; in [15], 90%; in test [16], 87%.
For the compound `CN(C)CCCC(=O)Nc1ccc2c(C#N)cnc(Nc3cccc(Br)c3)c2c1`, the Activity in test [1] is 100%; in test [2], 32%; in test [3] it was 46%; in test [4] it was 69%; in [5] it was 75%; in [6] it was 80%. Moreover, the Activity turned out to be 84% in test [7]; 86% in test [8]; 92% in test [9]; 94% in [10]; 97% in [11]; 100% in test [12]. The Activity in test [13], in [14], in test [15] and in test [16] was 100% throughout.

The values are drawn from ChEMBL document CHEMBL1641579, “Synthesis and biological evaluation of 7-substituted-1-(3-bromophenylamino)isoquinoline-4-carbonitriles as inhibitors of myosin light chain kinase and epidermal growth factor receptor” (Bioorg Med Chem, 2011).
